Activity calls are given as the source filed them. The rule behind the calls is not given here.
Assays:
[1] = molecular target: T1, Histone deacetylase 2 (Homo sapiens, UniProt Q92769); assay: Inhibition of recombinant full length C-terminal FLAG-tagged human HDAC2 expressed in baculovirus infected Sf9 cells using Boc-Lys(Ac)-AMC as substrate preincubated for 15 mins followed by substrate addition and measured after 60 mins by fluorescence based assay
[2] = molecular target: T2, Histone deacetylase 1 (Homo sapiens, UniProt Q13547); assay: Inhibition of recombinant full length C-terminal FLAG/His-tagged human HDAC1 expressed in baculovirus infected Sf9 cells using Boc-Lys(Ac)-AMC as substrate preincubated for 15 mins followed by substrate addition and measured after 60 mins by fluorescence based assay
T2 sequence (Q13547 whole entry, the tested form may be a part): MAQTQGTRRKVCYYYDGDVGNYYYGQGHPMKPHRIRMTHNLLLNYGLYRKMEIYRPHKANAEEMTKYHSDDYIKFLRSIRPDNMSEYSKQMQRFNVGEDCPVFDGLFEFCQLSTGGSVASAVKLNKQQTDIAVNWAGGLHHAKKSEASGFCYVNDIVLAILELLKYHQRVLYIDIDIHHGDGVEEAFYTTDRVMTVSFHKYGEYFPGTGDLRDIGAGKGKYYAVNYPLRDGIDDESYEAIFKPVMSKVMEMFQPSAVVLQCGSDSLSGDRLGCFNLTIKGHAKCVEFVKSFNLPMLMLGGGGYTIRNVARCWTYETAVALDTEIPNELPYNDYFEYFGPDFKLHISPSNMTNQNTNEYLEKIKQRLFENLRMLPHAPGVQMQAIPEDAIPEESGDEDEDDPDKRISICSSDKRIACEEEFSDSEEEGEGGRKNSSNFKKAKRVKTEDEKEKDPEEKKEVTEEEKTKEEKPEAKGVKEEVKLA

[3] = molecular target: Histone deacetylase 3/Nuclear receptor corepressor 2 (HDAC3/NCoR2) (Homo sapiens, UniProt O15379); assay: Inhibition of C-terminal His-tagged recombinant human HDAC3 (1 to 428 residues)/N-terminal GST-tagged recombinant human NCoR2 (395 to 489 residues) co-expressed in baculovirus infected Sf9 cells using Boc-Lys(Ac)-AMC as substrate preincubated for 15 mins followed by substrate addition and measured after 60 mins by fluorescence based assay
Histone deacetylase 3/Nuclear receptor corepressor 2 (HDAC3/NCoR2), sequence (O15379 whole entry, the tested form may be a part): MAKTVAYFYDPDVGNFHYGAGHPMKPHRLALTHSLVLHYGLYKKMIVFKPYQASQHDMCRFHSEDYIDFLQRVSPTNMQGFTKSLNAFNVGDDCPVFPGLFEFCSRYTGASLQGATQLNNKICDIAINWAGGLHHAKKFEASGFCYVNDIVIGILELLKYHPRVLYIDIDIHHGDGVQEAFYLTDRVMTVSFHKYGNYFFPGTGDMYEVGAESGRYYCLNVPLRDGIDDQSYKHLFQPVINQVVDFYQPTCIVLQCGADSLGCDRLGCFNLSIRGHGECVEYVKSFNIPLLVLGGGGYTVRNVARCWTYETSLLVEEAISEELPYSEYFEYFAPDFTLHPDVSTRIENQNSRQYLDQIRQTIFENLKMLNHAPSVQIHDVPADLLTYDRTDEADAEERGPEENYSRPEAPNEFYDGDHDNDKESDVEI
Histone deacetylase 3/Nuclear receptor corepressor 2 (HDAC3/NCoR2), sequence (Q9Y618 whole entry, further chain, the tested form may be a part): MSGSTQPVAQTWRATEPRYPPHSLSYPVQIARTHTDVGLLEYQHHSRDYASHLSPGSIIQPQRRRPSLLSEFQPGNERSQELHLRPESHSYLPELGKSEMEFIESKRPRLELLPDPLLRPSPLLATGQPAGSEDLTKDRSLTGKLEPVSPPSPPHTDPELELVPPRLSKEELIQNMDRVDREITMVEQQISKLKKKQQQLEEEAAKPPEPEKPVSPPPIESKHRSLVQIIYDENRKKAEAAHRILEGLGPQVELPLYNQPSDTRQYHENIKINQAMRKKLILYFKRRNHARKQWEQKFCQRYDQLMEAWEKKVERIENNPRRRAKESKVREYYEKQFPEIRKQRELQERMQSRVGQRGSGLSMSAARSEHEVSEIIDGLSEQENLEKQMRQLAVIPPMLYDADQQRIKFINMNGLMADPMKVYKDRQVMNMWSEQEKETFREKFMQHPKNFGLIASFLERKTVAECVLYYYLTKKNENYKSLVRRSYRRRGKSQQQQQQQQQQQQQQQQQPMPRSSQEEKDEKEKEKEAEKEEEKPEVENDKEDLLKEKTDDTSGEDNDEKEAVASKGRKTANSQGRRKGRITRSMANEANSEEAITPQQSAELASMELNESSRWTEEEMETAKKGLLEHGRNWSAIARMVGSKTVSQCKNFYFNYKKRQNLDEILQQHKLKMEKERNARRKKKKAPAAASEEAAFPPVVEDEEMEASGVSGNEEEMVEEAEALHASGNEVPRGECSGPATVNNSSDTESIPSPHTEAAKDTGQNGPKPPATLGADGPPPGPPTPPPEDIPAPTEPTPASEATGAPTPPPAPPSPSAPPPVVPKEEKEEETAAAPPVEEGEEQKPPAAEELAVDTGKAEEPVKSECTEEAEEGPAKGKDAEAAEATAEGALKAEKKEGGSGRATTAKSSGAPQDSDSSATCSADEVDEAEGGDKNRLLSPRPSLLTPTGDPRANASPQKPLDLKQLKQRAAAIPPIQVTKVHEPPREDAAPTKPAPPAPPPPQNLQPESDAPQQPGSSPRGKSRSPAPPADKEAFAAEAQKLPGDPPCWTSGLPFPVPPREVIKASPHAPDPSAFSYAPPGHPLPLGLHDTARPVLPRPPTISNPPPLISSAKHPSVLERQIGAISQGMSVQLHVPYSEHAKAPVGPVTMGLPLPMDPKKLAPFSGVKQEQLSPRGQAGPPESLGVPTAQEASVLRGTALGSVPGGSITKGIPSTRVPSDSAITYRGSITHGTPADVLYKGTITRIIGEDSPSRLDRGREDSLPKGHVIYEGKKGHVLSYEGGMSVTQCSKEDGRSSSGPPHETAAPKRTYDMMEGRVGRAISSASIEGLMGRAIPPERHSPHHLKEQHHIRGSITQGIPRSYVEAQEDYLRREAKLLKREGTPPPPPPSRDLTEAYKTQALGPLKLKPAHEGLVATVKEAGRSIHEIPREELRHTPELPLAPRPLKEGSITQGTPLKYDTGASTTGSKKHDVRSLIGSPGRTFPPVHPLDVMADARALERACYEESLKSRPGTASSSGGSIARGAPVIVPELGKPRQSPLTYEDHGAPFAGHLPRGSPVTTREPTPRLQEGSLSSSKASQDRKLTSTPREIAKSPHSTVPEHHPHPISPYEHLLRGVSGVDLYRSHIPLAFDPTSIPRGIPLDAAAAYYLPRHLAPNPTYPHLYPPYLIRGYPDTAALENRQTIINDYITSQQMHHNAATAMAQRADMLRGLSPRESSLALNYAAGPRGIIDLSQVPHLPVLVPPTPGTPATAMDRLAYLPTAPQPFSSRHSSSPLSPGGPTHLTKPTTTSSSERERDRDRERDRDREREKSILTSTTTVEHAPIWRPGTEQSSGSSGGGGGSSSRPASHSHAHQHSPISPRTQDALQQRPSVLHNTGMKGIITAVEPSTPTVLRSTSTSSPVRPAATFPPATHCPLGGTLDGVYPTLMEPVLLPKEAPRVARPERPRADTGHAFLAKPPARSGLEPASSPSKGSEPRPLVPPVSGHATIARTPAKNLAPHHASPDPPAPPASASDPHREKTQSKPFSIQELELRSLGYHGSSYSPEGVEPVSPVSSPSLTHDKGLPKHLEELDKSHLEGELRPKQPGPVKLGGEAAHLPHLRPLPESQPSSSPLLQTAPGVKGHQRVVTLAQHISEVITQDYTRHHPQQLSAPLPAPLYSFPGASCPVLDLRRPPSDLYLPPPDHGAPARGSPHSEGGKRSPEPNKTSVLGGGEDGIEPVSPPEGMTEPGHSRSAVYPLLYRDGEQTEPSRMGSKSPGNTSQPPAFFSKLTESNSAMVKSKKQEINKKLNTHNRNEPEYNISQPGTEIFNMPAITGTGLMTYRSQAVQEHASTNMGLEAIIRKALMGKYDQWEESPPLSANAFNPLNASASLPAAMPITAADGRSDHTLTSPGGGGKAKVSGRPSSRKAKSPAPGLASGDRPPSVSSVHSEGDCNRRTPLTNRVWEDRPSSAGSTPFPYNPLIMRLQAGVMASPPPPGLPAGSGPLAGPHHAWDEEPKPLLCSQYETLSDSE

[4] = molecular target: T3, Protein deacetylase HDAC6 (Homo sapiens, UniProt Q9UBN7); assay: Inhibition of recombinant full length C-terminal FLAG-tagged human HDAC6 expressed in baculovirus infected Sf9 cells using Boc-Lys(Ac)-AMC as substrate preincubated for 15 mins followed by substrate addition and measured after 60 mins by fluorescence based assay
T3 sequence (Q9UBN7 whole entry): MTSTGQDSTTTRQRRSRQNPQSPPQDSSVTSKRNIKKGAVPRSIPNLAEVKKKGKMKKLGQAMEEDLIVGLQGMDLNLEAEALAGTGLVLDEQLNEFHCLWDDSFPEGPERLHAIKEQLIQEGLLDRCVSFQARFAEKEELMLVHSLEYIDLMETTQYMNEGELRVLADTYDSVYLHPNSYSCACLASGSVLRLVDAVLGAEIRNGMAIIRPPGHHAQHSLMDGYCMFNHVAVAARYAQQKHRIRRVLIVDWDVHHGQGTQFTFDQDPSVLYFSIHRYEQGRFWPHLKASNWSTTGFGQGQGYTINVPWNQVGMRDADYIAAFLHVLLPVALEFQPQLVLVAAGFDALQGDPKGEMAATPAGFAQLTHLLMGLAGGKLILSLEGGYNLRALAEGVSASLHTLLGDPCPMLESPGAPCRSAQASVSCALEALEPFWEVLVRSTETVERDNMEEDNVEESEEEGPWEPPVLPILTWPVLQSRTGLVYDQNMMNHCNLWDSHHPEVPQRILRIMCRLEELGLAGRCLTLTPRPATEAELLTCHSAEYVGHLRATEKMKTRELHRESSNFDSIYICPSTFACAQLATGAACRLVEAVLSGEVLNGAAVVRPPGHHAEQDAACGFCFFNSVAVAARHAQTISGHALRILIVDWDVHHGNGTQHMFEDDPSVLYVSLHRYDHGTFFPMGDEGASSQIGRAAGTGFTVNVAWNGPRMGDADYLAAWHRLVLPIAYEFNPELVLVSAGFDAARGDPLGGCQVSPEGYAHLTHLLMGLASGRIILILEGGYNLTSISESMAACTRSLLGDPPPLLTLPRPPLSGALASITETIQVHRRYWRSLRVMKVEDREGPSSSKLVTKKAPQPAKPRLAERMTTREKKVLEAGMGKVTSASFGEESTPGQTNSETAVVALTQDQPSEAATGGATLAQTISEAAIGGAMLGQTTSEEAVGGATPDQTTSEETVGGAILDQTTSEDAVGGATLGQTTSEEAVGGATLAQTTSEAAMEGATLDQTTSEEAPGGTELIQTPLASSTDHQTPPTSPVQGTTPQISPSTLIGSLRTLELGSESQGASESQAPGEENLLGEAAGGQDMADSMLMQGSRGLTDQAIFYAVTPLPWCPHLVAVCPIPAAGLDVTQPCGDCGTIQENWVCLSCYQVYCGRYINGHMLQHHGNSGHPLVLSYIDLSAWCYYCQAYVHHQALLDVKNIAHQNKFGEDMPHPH

[5] = tested on: HL-60; assay: Growth inhibition of human HL-60 cells after 72 hrs by trypan blue dye based assay; type: functional; settings: for GI50: Homo sapiens, HL-60
Outline: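 HL-60 leukemia cells were exposed to compound for 72 h. Growth inhibition is reported as IG50 (half the growth inhibition concentration), as means plus SD of three independent experiments.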

[6] = tested on: HL-60; assay: Induction of apoptosis in human HL-60 cells assessed as necrotic cells at 40 uM incubated for 24 hrs by propidium iodide and annexin-V FITC staining based FACS analysis (reference value: 0.1 %); type: functional
[7] = tested on: HL-60; assay: Induction of apoptosis in human HL-60 cells assessed as necrotic cells at 20 uM incubated for 24 hrs by propidium iodide and annexin-V FITC staining based FACS analysis (reference value: 0.1 %); type: functional
[8] = tested on: HL-60; assay: Induction of apoptosis in human HL-60 cells assessed as early apoptotic cells at 20 uM incubated for 24 hrs by propidium iodide and annexin-V FITC staining based FACS analysis (reference value: 2.0 %); type: functional
[9] = tested on: MCF7; assay: Antiproliferative activity against human MCF7 cells assessed as cell growth inhibition incubated for 96 hrs by MTT assay; type: functional
[10] = tested on: HL-60; assay: Induction of apoptosis in human HL-60 cells assessed as viable cells at 20 uM incubated for 24 hrs by propidium iodide and annexin-V FITC staining based FACS analysis (reference value: 96.3 %); type: functional; settings: read-out: Activity
[11] = tested on: HL-60; assay: Induction of apoptosis in human HL-60 cells assessed as viable cells at 40 uM incubated for 24 hrs by propidium iodide and annexin-V FITC staining based FACS analysis (reference value: 96.3 %); type: functional; settings: read-out: Activity
[12] = Antiproliferative activity against mouse LL/2 cells assessed as cell growth inhibition incubated for 96 hrs by MTT assay; type: functional, Lewis lung carcinoma
[13] = tested on: A549; assay: Antiproliferative activity against human A549 cells assessed as cell growth inhibition incubated for 96 hrs by MTT assay; type: functional
[14] = tested on: HL-60; assay: Induction of apoptosis in human HL-60 cells assessed as early apoptotic cells at 40 uM incubated for 24 hrs by propidium iodide and annexin-V FITC staining based FACS analysis (reference value: 2.0 %); type: functional
[15] = tested on: HL-60; assay: Induction of apoptosis in human HL-60 cells assessed as late apoptotic cells at 40 uM incubated for 24 hrs by propidium iodide and annexin-V FITC staining based FACS analysis (reference value: 1.7 %); type: functional
[16] = molecular target: T2, Histone deacetylase 1; assay: Inhibition of HDAC1 in human HL-60 cells assessed as increase in Ac-H3 level at 2 uM incubated for 24 hrs by Western blot analysis; type: cell-based
Outline: (§1)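 Compound given to HL-60 cells for 24 h at the stated concentrations, then lysed. Acetyl-histone H3 and acetyl-α-tubulin levels were read by Western blot, with total H3, α-tubulin or β-actin as references.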

[17] = tested on: HL-60; assay: Induction of apoptosis in human HL-60 cells assessed as late apoptotic cells at 20 uM incubated for 24 hrs by propidium iodide and annexin-V FITC staining based FACS analysis (reference value: 1.7 %); type: functional
[18] = tested on: HCT-116; assay: Antiproliferative activity against human HCT-116 cells assessed as cell growth inhibition incubated for 96 hrs by MTT assay; type: functional
[19] = molecular target: T1, Histone deacetylase 2; assay: Inhibition of HDAC2 in human HL-60 cells assessed as increase in Ac-H3 level at 20 uM incubated for 24 hrs by Western blot analysis; type: cell-based; outline: as §1
[20] = molecular target: Histone deacetylase 3 (Homo sapiens) (UniProt O15379); assay: Inhibition of HDAC3 in human HL-60 cells assessed as increase in Ac-H3 level at 20 uM incubated for 24 hrs by Western blot analysis; type: cell-based; outline: as §1
Histone deacetylase 3 (Homo sapiens), sequence (O15379 whole entry): as the sequence (O15379 whole entry, the tested form may be a part) above

[21] = molecular target: T2, Histone deacetylase 1; assay: Inhibition of HDAC1 in human HL-60 cells assessed as increase in Ac-H3 level at 20 uM incubated for 24 hrs by Western blot analysis; type: cell-based; outline: as §1
[22] = tested on: HL-60; assay: Induction of apoptosis in human HL-60 cells assessed as late apoptotic cells at 20 uM incubated for 24 hrs by propidium iodide and annexin-V FITC staining based FACS analysis (reference value: 3.7 %); type: functional
[23] = tested on: HL-60; assay: Induction of apoptosis in human HL-60 cells assessed as early apoptotic cells at 20 uM incubated for 24 hrs by propidium iodide and annexin-V FITC staining based FACS analysis (reference value: […]); type: functional
[24] = tested on: HL-60; assay: Induction of apoptosis in human HL-60 cells assessed as necrotic cells at 20 uM incubated for 24 hrs by propidium iodide and annexin-V FITC staining based FACS analysis (reference value: 0.5 %); type: functional
[25] = tested on: HL-60; assay: Induction of apoptosis in human HL-60 cells assessed as viable cells at 20 uM incubated for 24 hrs by propidium iodide and annexin-V FITC staining based FACS analysis (reference value: 93.9 %); type: functional; settings: read-out: Activity
[26] = Toxicity in mouse LL/2 cells inoculated C57BL/6J mouse assessed as effect on body weight by measuring initial body weight at 25 mg/kg, ip administered for 12 days measured for every 2 days (reference value: 18.4 +/- 0.4 g); type: organism-based; settings: in vivo, 288 h, time 12 day
[27] = Toxicity in mouse LL/2 cells inoculated C57BL/6J mouse assessed as effect on body weight by measuring end body weight at 25 mg/kg, ip administered for 12 days and measured for every 2 days (reference value: 18.1 +/- 0.2 g); type: organism-based; settings: in vivo, 288 h, time 12 day
[28] = Antitumor activity against mouse LL/2 cells inoculated in C57BL/6J mouse assessed as reduction of tumor weight at 25 mg/kg, ip administered for 12 days measured at day 14 (reference value: 0.98 +/- 0.07 g); type: functional, Lewis lung carcinoma; settings: time 12 day

T1 sequence (Q92769 whole entry): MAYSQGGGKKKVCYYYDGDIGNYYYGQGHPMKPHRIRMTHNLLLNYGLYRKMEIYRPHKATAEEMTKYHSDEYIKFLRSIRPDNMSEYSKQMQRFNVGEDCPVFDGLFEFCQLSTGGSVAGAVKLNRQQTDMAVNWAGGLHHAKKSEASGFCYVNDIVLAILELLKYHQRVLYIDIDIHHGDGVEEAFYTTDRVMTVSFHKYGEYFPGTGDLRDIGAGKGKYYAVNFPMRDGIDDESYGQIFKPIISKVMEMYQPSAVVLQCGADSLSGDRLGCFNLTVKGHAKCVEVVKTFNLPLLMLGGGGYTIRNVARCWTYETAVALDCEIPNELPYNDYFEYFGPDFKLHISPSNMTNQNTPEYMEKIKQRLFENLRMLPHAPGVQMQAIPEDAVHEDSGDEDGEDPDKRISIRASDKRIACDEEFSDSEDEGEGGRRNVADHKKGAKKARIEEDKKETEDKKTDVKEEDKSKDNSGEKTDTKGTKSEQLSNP

Compound | IC50 [1] | IC50 [2] | IC50 [3] | IC50 [4] | GI50 [5] | IG50 [5] | other results
Nc1ccccc1NC(=O)CCNC(=O)/C(Cc1ccc(O)c(Br)c1)=N/O | > 10 µM | > 10 µM | > 10 µM | > 10 µM |  | >40 µM | 
Nc1cc(F)ccc1NC(=O)/C=C/c1cnn(C/C=C/c2ccccc2)c1 |  |  |  |  |  | 6.1 µM | Activity [6]: 2.9%; Activity [7]: 0.5%; Activity [8]: 3%; IG50 [9]: 30 µM; viability at 20 µM [10]: 89.3%; viability at 40 µM [11]: 75.1%; IG50 [12]: 10.8 µM; IG50 [13]: 28.3 µM; Activity [14]: 4.8%; Activity [15]: 17.2%; inhibition [16]: inactive; Activity [17]: 7.2%; IG50 [18]: 22 µM
Nc1ccccc1NC(=O)CNC(=O)/C(Cc1ccc(O)c(Br)c1)=N/O | > 10 µM | > 10 µM | > 10 µM | > 10 µM |  | >40 µM | 
Nc1ccccc1NC(=O)CCCCNC(=O)/C(Cc1ccc(O)c(Br)c1)=N/O | 9.76 µM | > 10 µM | 1.43 µM | > 10 µM |  | >40 µM | 
Nc1ccccc1NC(=O)CCCNC(=O)/C(Cc1ccc(O)c(Br)c1)=N/O | > 10 µM | > 10 µM | 1.83 µM | > 10 µM |  | >40 µM | 
O=C(CCCCCCC(=O)Nc1ccccc1)NO [VORINOSTAT] |  |  |  |  |  |  | Activity [26]: 17.9 g; Activity [27]: 18.1 g; Activity [28]: 0.55 g
O=C(CCCCNC(=O)/C(Cc1ccc(O)c(Br)c1)=N/O)NO | > 10 µM | 0.436 µM | 0.249 µM | 1.29 µM |  | >40 µM | 
O=C(CNC(=O)/C(Cc1ccc(O)c(Br)c1)=N/O)NO | 9.21 µM | 2.93 µM | 1.23 µM | > 10 µM |  | >40 µM | 

The next lines start with results.

IC50 [1] | IC50 [2] | IC50 [3] | IC50 [4] | GI50 [5] | Compound | IG50 [5] | other results
> 10 µM | 1.01 µM | > 10 µM | > 10 µM |  | O=C(CCCNC(=O)/C(Cc1ccc(O)c(Br)c1)=N/O)NO | >40 µM | 
> 10 µM | > 10 µM | > 10 µM | > 10 µM | 36 µM | CCCCNC(=O)/C(Cc1ccc(O)c(Br)c1)=N/O |  | 
> 10 µM | > 10 µM | > 10 µM | > 10 µM | 20 µM | O=C(NCCO)/C(Cc1ccc(O)c(Br)c1)=N/O |  | inhibition [19]: inactive; inhibition [20]: inactive; inhibition [21]: inactive; Activity [22]: 3.7%; Activity [23]: 1.7%; Activity [24]: 0.1%; viability at 20 µM [25]: 94.4%
> 10 µM | > 10 µM | > 10 µM | > 10 µM | 11.8 µM | O=C(O)CCNC(=O)/C(Cc1ccc(O)c(Br)c1)=N/O |  | inhibition [19]: inactive; inhibition [20]: inactive; inhibition [21]: inactive; Activity [22]: 3.4%; Activity [23]: 2.2%; Activity [24]: 0.2%; viability at 20 µM [25]: 94.2%
> 10 µM | > 10 µM | > 10 µM | > 10 µM | 13.5 µM | CCCNC(=O)/C(Cc1ccc(O)c(Br)c1)=N/O |  | inhibition [19]: inactive; inhibition [20]: inactive; inhibition [21]: inactive; Activity [22]: 2.5%; Activity [23]: 1.8%; Activity [24]: 0.2%; viability at 20 µM [25]: 95.5%

Source: ChEMBL document CHEMBL4673384, “Studying Histone Deacetylase Inhibition and Apoptosis Induction of Psammaplin A Monomers with Modified Thiol Group” (ACS Med Chem Lett, 2021)
